Test [1] is described as follows: Antitumor activity against SW900 human lung carcinoma cell line. The class given is functional, cell-based. An outline of the steps:
(§1)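 Crystal violet staining of cultured tumour cells. The stain was solubilized in 0.1 M AcOH-EtOH (1:1 v/v) and optical density read at 590 nm. IC50 came from linear regression of the absorbance data. Compounds were in DMSO vehicle; mitomycin C was in DMSO/saline. Indoloquinone values are the mean of two experiments per cell line.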

Test [2] deals with P388. Description: Maximum effect on P388 murine leukemia in mice at a dose of 6.4 mg/kg. Format: functional, Mus musculus.
In test [3] the test system is HCT-116. Description: Antitumor activity against HCT116 human colon carcinoma cell line. Format: functional, cell-based. An outline of the steps: as §1
The subject of the next test is B16-F10. Description: Antitumor activity against B16-F10 murine melanoma cell line. Format: functional, cell-based. To be noted: Mus musculus. In outline: as §1
The species named for a further test is Homo sapiens. Description: Antitumor activity against moser human colon carcinoma cell line. Format: functional. In outline: as §1
A short description of test [4]: Antitumor activity against SW1271 human lung carcinoma cell line. Format: functional, cell-based. In outline:
as §1

For test [5], the system named is P388. Description: Maximum effect on P388 murine leukemia in mice at a dose of 25.6 mg/kg.
The subject of the next test is B16. Description: Antitumor activity against B16-BN murine melanoma cell line. Format: functional, cell-based. Particulars: Mus musculus. An outline of the steps: as §1
For test [6], the system named is A549. Description: Antitumor activity against A549 human lung carcinoma cell line. Format: functional, cell-based. An outline of the steps: as §1
Test [7] deals with HCT-116. Description: Antitumor activity against HCT116 human colon carcinoma cell line experiment 1. Format: functional, cell-based. An outline of the steps: (§2)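 Cell growth in A549 and HCT-116 cultures was read by tetrazolium staining, with an IC50 reported for each of two separate experiments.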
Test [8] deals with A549. The test is described as follows: Antitumor activity against A549 human lung carcinoma cell line in experiment 2. Format: functional, cell-based. An outline of the steps: as §2
In test [9] the test system is A549. Description: Antitumor activity against A549 human lung carcinoma cell line in experiment 1. Format: functional, cell-based. In outline:
as §2

The test system of test [10] is HCT-116. The test is described as follows: Antitumor activity against HCT116 human colon carcinoma cell line experiment 2. The class given is functional, cell-based. An outline of the steps:
as §2

Test [11] has as its system P388. Description: Maximum effect on P388 murine leukemia in mice at a dose of 12.8 mg/kg. Format: functional, Mus musculus. In outline: (§3)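 P388 leukemia, 10^6 ascites cells implanted in CDF1 female mice; single dose on day 1, six mice per dose, 10 saline controls, concurrent mitomycin C control group per experiment. Max effect = % T/C (median survival time treated/control × 100) at optimal dose.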

Test [12] concerns P388. The test is described as follows: Maximum effect on P388 murine leukemia in mice at a dose of 51.2 mg/kg. The class given is functional, Mus musculus.
Test [13] deals with P388. Description: Minimum effective dose of compound against P388 murine leukemia in mice. The class given is functional. Particulars: Mus musculus, read-out: MED. In outline: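 P388 ascites leukemia (10^6 cells) in CDF1 female mice, dosed once on day 1, six mice per dose, saline controls (10). Minimal effective dose defined as dose giving % T/C = 125, from median survival times.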

For test [14], the system named is P388. Description: Maximum effect on P388 murine leukemia in mice at a dose of 32.0 mg/kg. Format: functional, Mus musculus. An outline of the steps:
as §3

Test [15] relates to P388. The test is described as follows: Maximum effect against P388 murine leukemia in mice at a dose of 25.6 mg/kg. Format: functional, Mus musculus.

In brackets after ≈: the same amount, converted by molar mass. Some results are limits rather than exact numbers.

With `CNC(=O)OCc1c2c(n(C)c1COC(=O)NC)C(=O)C(C)=C(OC)C2=O`, the IC50 in [1] is below 0.03 µg/mL; in the test with HCT-116 [3] it was below 0.03 µg/mL; in the test with B16-F10 it was below 0.03 µg/mL; in the test filed under Homo sapiens, below 0.03 µg/mL; in test [4] it was 0.14 µg/mL (≈ 0.369 µM). In the test with P388 [2], this molecule returned a T/C of 100%.
In turn, `CNC(=O)OCc1c2c(n(C)c1COC(C)=O)C(O)=C(C)C(=N)C2=O` displayed a T/C in the test with P388 [5] of 105%. The IC50 is 14 µg/mL (≈ 40.1 µM) in the test on B16; above 31 µg/mL with HCT-116 [3]; above 31 µg/mL in the test with B16-F10; above 3.1 µg/mL with A549 [6]; 12.8 µg/mL (≈ 36.6 µM) in the test listed under Homo sapiens; above 31 µg/mL in test [4].
Turning to `CO[C@@]12[C@H](COC(N)=O)C3=C(C(=O)C(C)=C(N)C3=O)N1C[C@@H]1N[C@@H]12` [MITOMYCIN], the IC50 with HCT-116 [7] worked out at 0.015 µg/mL (≈ 0.0449 µM); in the test on A549 [8], 0.08 µg/mL (≈ 0.239 µM); with A549 [9], 0.015 µg/mL (≈ 0.0449 µM); in test [1], 0.24 µg/mL (≈ 0.718 µM); in the test on B16 it was 3.6 µg/mL (≈ 10.8 µM); with HCT-116 [10], 0.01 µg/mL (≈ 0.0299 µM). Moreover, the IC50 with HCT-116 [3] was found to be 1.1 µg/mL (≈ 3.29 µM); in the test with B16-F10, 1.5 µg/mL (≈ 4.49 µM); with A549 [6], 0.47 µg/mL (≈ 1.41 µM); in the test filed under Homo sapiens, 2.8 µg/mL (≈ 8.37 µM); in test [4], 8.1 µg/mL (≈ 24.2 µM).
As for `CNC(=O)OCc1c2c(n(C)c1COC(C)=O)C(=O)C(C)=C(N1CC1)C2=O`, in the test on P388 [11], the T/C was determined as 114%. Besides, the IC50 is 0.27 µg/mL (≈ 0.719 µM) in the test on B16; 0.065 µg/mL (≈ 0.173 µM) in the test on HCT-116 [3]; 0.39 µg/mL (≈ 1.04 µM) with B16-F10; below 0.02 µg/mL in the test with A549 [6]; 0.035 µg/mL (≈ 0.0932 µM) in the test filed under Homo sapiens; 0.73 µg/mL (≈ 1.94 µM) in test [4].
On to `CNC(=O)OCc1c2c(n(C)c1COC(C)=O)C(=O)C(C)=C(OC)C2=O`, for which the IC50 is 0.04 µg/mL (≈ 0.11 µM) in test [1]; 0.065 µg/mL (≈ 0.178 µM) in the test on HCT-116 [3]; 0.2 µg/mL (≈ 0.549 µM) in the test with B16-F10; 0.09 µg/mL (≈ 0.247 µM) in the test listed under Homo sapiens; 0.47 µg/mL (≈ 1.29 µM) in test [4]. The T/C in the test with P388 [12] came to 105%.
Turning to `CNC(=O)OCc1c2c(n(C)c1C(C)OC(C)=O)C(=O)C(C)=C(OC)C2=O` (stereo unspecified), the IC50 in the test with HCT-116 [7] worked out at 0.06 µg/mL (≈ 0.159 µM); in the test with A549 [8], 0.065 µg/mL (≈ 0.172 µM); in the test with A549 [9] it was 0.075 µg/mL (≈ 0.198 µM); in the test on HCT-116 [10] it was 0.06 µg/mL (≈ 0.159 µM).
For `CNC(=O)OCc1c2c(n(C)c1COC(=O)NC)C(=O)C(C)=C(N1CC1)C2=O`, the IC50 in the test on B16 was found to be 1.6 µg/mL (≈ 4.1 µM); in the test with HCT-116 [3] it was 0.17 µg/mL (≈ 0.435 µM); with B16-F10, 0.66 µg/mL (≈ 1.69 µM); in the test with A549 [6], 0.03 µg/mL (≈ 0.0768 µM); in the test filed under Homo sapiens it was 0.13 µg/mL (≈ 0.333 µM); in [4], 2.7 µg/mL (≈ 6.92 µM). Besides, the minimal effective dose in the test on P388 [13] was determined as 14.5 mg/kg. Besides, the T/C with P388 [14] is recorded as 145%.
Consider `CNC(=O)OCc1c2c(n(C)c1COC(=O)NC)C(O)=C(C)C(=N)C2=O`, for which the T/C in the test on P388 [15] came to 120%. Further, the IC50 in the test on B16 is 9.5 µg/mL (≈ 26.1 µM); in the test on HCT-116 [3], 3.7 µg/mL (≈ 10.2 µM); in the test with B16-F10, 13.3 µg/mL (≈ 36.5 µM); in the test with A549 [6] it was 1.6 µg/mL (≈ 4.39 µM); in the test listed under Homo sapiens it was 3.1 µg/mL (≈ 8.51 µM); in test [4] it was 7.9 µg/mL (≈ 21.7 µM).

A word on the IC50: it is the concentration needed to halve the response being measured. The low end stands for greater potency in that assay, the high end for weaker potency in that assay. Broadly, the T/C is the result in the treated group divided by that in the control group, in per cent.

Source of the values: ChEMBL document CHEMBL1124560, “New 2-substituted indoloquinone mitomycin analogues” (J Med Chem, 1989).
